Test results from ChEMBL document CHEMBL1122098, “2-Amino-4,7-dimethoxyindan derivatives: synthesis and assessment of dopaminergic and cardiovascular actions” (1982).

Columns and labels:
Type in all cases: functional
[1] = organism: Rattus norvegicus; test: Tested for the alteration in rat CNS transmitter synthesis by […] of 5-HTP from olfactory tubercle; set-up: concentration or dose not given beside the values
Method in brief: (§1)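 Rat in vivo synthesis-index model (Carlsson): test compound 4.0 mg/kg sc given 30 min before GBL 750 mg/kg ip in distilled water; apomorphine 4.0 mg/kg sc 5 min before GBL. Five min after GBL, NSD 1015 100 mg/kg ip in saline; decapitation 30 min later. Dopa in caudate nucleus and 5-HTP in olfactory tubercle measured, expressed as percent of saline+GBL control; p < 0.05 criterion.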

[2] = organism: Rattus norvegicus; test: Tested for the alteration in rat CNS transmitter synthesis by […] of Dopa from caudate nucleus; set-up: concentration or dose not given beside the values; method in brief: as §1
[3] = Tested for the ratio between rat rotation and the potency to apomorphine
Method in brief: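 Rats with unilateral substantia nigra 6-hydroxydopamine lesions (6 µg in 3 µl). HCl salts in saline given sc, screened at 2 mg/kg; contralateral turns recorded automatically for at least 1 h as turns per hour. Dose-response curves used 4-5 animals; potency ratio to apomorphine with 95% CI calculated over 60 min after dosing.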

[4] = organism: Felis catus; test: Tested for the inhibition of cardioaccelerator nerves in cat; details: read-out: ID50 (the source's name)
Method in brief: (§2)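 Cats 2-4 kg, either sex, anesthetized with pentobarbital sodium 30 mg/kg ip, pretreated with atropine sulfate 0.2 mg/kg iv. Compounds in saline given as iv bolus via femoral catheter. Blood pressure and heart rate recorded. Right cardioaccelerator nerve stimulated at 2 Hz, 5-ms pulses, 20–25 V supramaximal; inhibition of the positive chronotropic response measured, with ED50 calculated. Haloperidol 100 µg/kg iv given beforehand for blockade.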

[5] = system: Felis catus; test: Tested for the change in heart rate after administration in cat; method in brief: as §2
[6] = system: Felis catus; test: Tested for the percent change in blood pressure after administration in cat; method in brief: as §2

| SMILES | Control [1] [%] | Control [2] [%] | Ratio [3] | ED50 [4] [µmol/kg] | HR [5] [beats min-1] | BP change [6] [%] |
| --- | --- | --- | --- | --- | --- | --- |
| CNC1CCc2c(OC)ccc(OC)c2C1 (configuration not stated) | 33.2 | 103.8 | 3.9 |  |  |  |
| CN1CCc2cccc3c2[C@H]1Cc1ccc(O)c(O)c1-3 [APOMORPHINE] |  | 18.3 | 1 | 0.103 |  |  |
| COc1ccc(OC)c2c1CC(NC(C)C)C2 |  |  |  | 1.1 | 0 | 3.8 |
| CCCNC1Cc2c(OC)ccc(OC)c2C1 | 104.7 | 79.1 | 7.4 | 1.1 | -3.2 | 0.7 |
| CNC1Cc2c(OC)ccc(OC)c2C1 | 94.7 | 67.9 | 8.2 | 1.23 | 2.5 | 28.1 |
| COc1ccc(OC)c2c1CC(N(C)C)C2 |  |  | 0.019 | 1.16 | 3.2 | 51.8 |
| COc1ccc(OC)c2c1CC(N)C2 | 109.7 | 94 | 8.7 | 1.55 | 0 | 6.3 |
| CCCN(CCC)C1Cc2c(OC)ccc(OC)c2C1 | 51.5 | 31.8 | 0.13 | 0.107 | -6.4 | -16.6 |
